Screening results as filed in PubChem.
Sampled rows, rich in hits. Any-hit rate of the full collection: about 2.1%.
C2C12 statin: suppressors of statin myotoxicity in C2C12 myotubes, primary screen, cell-based, single point, plate reader; AID 602340, 2012; rescue of ATP level, % at 7.49 µM; actives 0.78% (n = 330,000); C2C12 myotubes + simvastatin, ATP luminescence, 48 h; scaled: DMSO 0, geranylgeraniol control 100;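 active = mean ATP rescue above about 67%, or every replicate alone reaching that limit, limit read from the data, passing the limit was not always enough; inconclusive = no clear call, values can overlap the other calls; inactive = mean under the limit and some replicate under it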;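 note: myotubes were challenged with 10 µM simvastatin during compound exposure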
Xi reactivation: activators of inactive X chromosome reactivation, primary screen, imaging, XiGFP fibroblasts, GFP high-content imaging, set 2; activation, % at 7.58 µM; XiGFP mouse fibroblasts, % GFP-positive cells imaging, 3 d; cells co-treated with 5-aza-dC sensitizer; scaled so ellipticine positive control = 100%; actives 0.055% (n = 360,000);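 active = mean normalized replicate activation at least 10% and every replicate at or above 10%; inconclusive = only one of the two criteria met; inactive = mean below 10% and not all replicates reach 10%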
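System: SV40-immortalized XiGFP fibroblast cells, line 68-5-11 / Incubation: 3-day compound exposure, then 15 min fixation at room temperature / Compound: single concentration per compound, delivered by pin transfer / Buffer or medium: DMEM plus 5-aza-dC sensitizer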
DENV2 CPE: inhibitors of DENV2 cytopathic effect, primary screen, cell-based, plate reader, single concentration; actives 1.7% (n = 350,000); CPE inhibition, % at 9.99 µM; DENV2-infected cells, cytopathic effect rescue; AID 651640, 2012; in the data active = CPE inhibition above about 20%, passing the limit was not always enough; inconclusive = no clear call, values can overlap the other calls; tested in BHK-21 cells
Cneo AK release: Cryptococcus neoformans cell lysis inducers, primary screen, AK release luminescence, single concentration; lysis activity, % at 15 µM; C. neoformans lysis, adenylate kinase release luminescence, 4 h; normalised: neutral wells 0, clomiphene wells 100; AID 651654, 2012; actives 0.2% (n = 360,000);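 active = mean lysis activity across replicates of at least 80%, whatever share of replicates individually reach that level; inactive = mean lysis activity below 80%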
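Material – log-phase Cryptococcus neoformans yeast cells · Input – 5 × 10^6 yeast cells/mL · Medium – fresh YPD growth medium · Doses – single compound concentration per well · Timing – static 4 h at 37 °C with compound, 1 h detection · Detection – adenylate kinase release luminescence · Read-out – signal increase indicating cell lysis · Control set – Clomiphene as positive lysis control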
Large screens that a line does not name were inactive; ! = repeats disagree.

O=C(O)/C=C/c1cn(-c2ccccc2)nc1-c1ccccc1	C2C12 statin 90
C/C=C/c1cnc2c(c1)C(=O)N([C@H](C)CO)C[C@H](C)[C@H](CN(C)S(=O)(=O)c1ccccc1)O2	DENV2 CPE 79
Cc1ccc(C(=O)C(C(=O)/C=C/c2ccccc2)=C2SCCCS2)cc1	C2C12 statin 113 (no result: Xi reactivation, DENV2 CPE)
CNC[C@H]1OCCCC[C@H](C)Oc2ccc(NC(=O)CCCN(C)C)cc2C(=O)N([C@H](C)CO)C[C@@H]1C	Cneo AK release 107!
Cc1cn([C@H]2C[C@H](O)[C@@H](CNCc3ccc4ncccc4c3)O2)c(=O)[nH]c1=O	DENV2 CPE 94
COCCNc1nc(NCc2cccs2)nc2ccsc12	none
COCCNC(=O)C[C@H]1CC[C@@H]2[C@H](COC[C@H](O)CN2S(=O)(=O)c2ccccc2C)O1	Cneo AK release 103
C[C@H](CO)N1C[C@H](C)[C@H](CN(C)C(=O)C2CCOCC2)Oc2cc(C#Cc3ccncc3)ccc2S1(=O)=O	none
O=C(O)CSc1ncccc1C(=O)O	DENV2 CPE 46 (no result: C2C12 statin, Cneo AK release)
CCCNC(=O)C[C@H]1CC[C@@H]2[C@H](COC[C@H](O)CN2C(=O)c2cccnc2)O1	none
COCC(=O)N(C)C[C@H]1Oc2cc(-c3ccc(C#N)cc3)ccc2S(=O)(=O)N([C@H](C)CO)C[C@@H]1C	none (no result: DENV2 CPE, Cneo AK release)
CC=Cc1ccc2n(c1=O)C[C@H]1[C@H](CO)[C@@H](C(=O)Nc3ccccc3)[C@@H]2N1C(=O)CC (mixture of isomers)	none
CNC[C@@H]1Oc2c(NS(C)(=O)=O)cccc2C(=O)N([C@H](C)CO)C[C@@H]1C	none
C[C@@H]1CCCCO[C@H](CN(C)Cc2ccncc2)[C@H](C)CN([C@H](C)CO)C(=O)c2cc(NC(=O)Nc3ccc4c(c3)OCO4)ccc2O1	none (no result: C2C12 statin)
O=C(N[C@@H]1c2ccccc2CC[C@@H]1OCc1ccccc1)c1ccc(C(F)(F)F)cc1	DENV2 CPE 69
COCCNC(=O)C[C@@H]1C[C@@H]2c3cc(NC(=O)C4CCOCC4)ccc3O[C@@H]2[C@H](CO)O1	none
O=C(CSc1ncnc2c1oc1ccccc12)Nc1cccc(C(F)(F)F)c1	DENV2 CPE 37 (no result: C2C12 statin)
COc1cc(OC)cc(-c2c(C#Cc3ccsc3)c3cc(-c4ccc(OC)c(F)c4)ccc3n2C)c1	none
O=C(Nc1ccc(F)cc1)N1C[C@H]2[C@@H](c3ccccc31)[C@@H](CO)N2C(=O)c1ccncc1	none
CC1(C)C(c2ccc(Cl)cc2)=[N+]([O-])C2(CCCC/C2=N\O)N1O (stereo not given)	C2C12 statin 116 (no result: Xi reactivation, DENV2 CPE)
COc1ccc(S(=O)(=O)Nc2ccc3c(c2)CC(=O)N([C@H](C)CO)C[C@H](C)[C@H](CN(C)C(=O)Nc2ccc(F)cc2)O3)cc1	none
CC(=O)c1ccc(OCCCC(=O)Nc2cc(Cl)ccc2-n2cncn2)cc1	DENV2 CPE 56
O=C(CSCc1ccc(Cl)cc1)N/N=C/c1ccccc1	C2C12 statin 114.4 (no result: Xi reactivation, DENV2 CPE)
C/C=C/c1ccc([C@@H]2[C@H](CO)N(CC3CCCC3)C23CN(S(=O)(=O)CC)C3)cc1	none (no result: C2C12 statin, Cneo AK release)
COc1ccc2c3c(n(C)c2c1)[C@H](CO)N(C)CC31CN(S(=O)(=O)c2cccc(F)c2)C1	none (no result: C2C12 statin, Cneo AK release)
C[C@@H]1CN([C@@H](C)CO)C(=O)c2cc(NS(=O)(=O)c3ccccc3)ccc2O[C@H]1CN(C)C(=O)NC1CCCCC1	Cneo AK release 112
C[C@H](CO)N1C[C@H](C)[C@H](CN(C)S(=O)(=O)c2ccc(Oc3ccccc3)cc2)OCc2cn(nn2)CCCC1=O	DENV2 CPE 22
CCOC(=O)C(=CNc1ccc(Cl)cn1)C(=O)OCC	DENV2 CPE 67 (no result: C2C12 statin, Cneo AK release)
O=C(C[C@H]1CC[C@@H]2[C@H](COC[C@H](O)CN2C(=O)c2ccncc2)O1)NCc1ccc(-c2ccccc2)cc1	DENV2 CPE 20
CCN1C(=NCCCCO)N[C@@H](c2cccc(C(F)(F)F)c2)C(C(=O)OC)=C1C	DENV2 CPE 33
Cc1ccc(S(=O)(=O)Nc2ccc3c(c2)C(=O)N([C@H](C)CO)C[C@@H](C)[C@H](CN(C)C(=O)NC2CCCCC2)OCCCC[C@H](C)O3)cc1	none (no result: C2C12 statin)
COc1cccc(NC(=O)C[C@H]2CC[C@H]3[C@H](COc4ccc(NS(=O)(=O)c5cccc(F)c5)cc4C(=O)N3C)O2)c1	none
COc1ccc2c3c(n(C)c2c1)[C@@H](CO)N(C(=O)NC1CCCCC1)CC31CN(C)C1	DENV2 CPE 32 (no result: C2C12 statin, Cneo AK release)
C[C@H]1CN([C@@H](C)CO)C(=O)c2c(c3ccccc3n2C)-c2ccccc2CO[C@H]1CN(C)Cc1ccccc1	none (no result: C2C12 statin, Cneo AK release)
CO[C@H]1CN(C)C(=O)c2ccc(NC(=O)Nc3ccccc3)cc2OC[C@H](C)NC[C@@H]1C	DENV2 CPE 32 (no result: C2C12 statin, Cneo AK release)
C[C@H]1CN([C@@H](C)CO)C(=O)Cc2cc(NC(=O)CCCCCC(=O)Nc3ccccc3N)ccc2O[C@@H]1CN(C)Cc1ccc(C(F)(F)F)cc1	C2C12 statin inconclusive
C[C@@H]1CN([C@H](C)CO)C(=O)c2cc(NC(=O)CCCCCC(=O)Nc3ccccc3N)ccc2O[C@H]1CN(C)C(=O)NC1CCCCC1	none (no result: C2C12 statin, Cneo AK release)
CCOc1ccc(CNn2nnnc2N)cc1	C2C12 statin 118.7 (no result: Xi reactivation, DENV2 CPE)
C[C@H](CO)N1C[C@H](C)[C@H](CN(C)C(=O)Cc2ccccn2)Oc2ncc(C#C[C@@H](C)O)cc2C1=O	none
COCC(=O)Nc1ccc2c(c1)OC[C@H](C)N(Cc1cncnc1)C[C@H](C)[C@H](OC)CN(C)C2=O	none (no result: DENV2 CPE, Cneo AK release)
C[C@H](CO)N1C[C@H](C)[C@@H](CN(C)S(=O)(=O)c2cn(C)cn2)Oc2ccc(NC(=O)Nc3cccc4ccccc34)cc2CC1=O	DENV2 CPE 86.2
Cc1cccc(N(C(=O)Cn2nnc3ccccc32)C(C(=O)NC(C)(C)C)c2ccsc2)c1 (stereo not given)	DENV2 CPE 24 (no result: Xi reactivation)
O=C(c1ccc(F)cc1)N1CC(=O)N2[C@H](C1)[C@@H](c1ccc(C3=CCCC3)cc1)[C@@H]2CO	none (no result: C2C12 statin, Cneo AK release)
C[C@@H]1CCCCO[C@@H](CN(C)Cc2ccc(C(=O)O)cc2)[C@@H](C)CN([C@@H](C)CO)C(=O)c2cc(NC(=O)C3CCCCC3)ccc2O1	DENV2 CPE 38 (no result: C2C12 statin)
C=CCOC(=O)[C@H]1[C@@H]2C(=O)O[C@@H](c3ccccc3)[C@@H](c3ccccc3)N2[C@@H](c2ccc(OCCOC(=O)[C@H]3C[C@H]4C(=O)N[C@@H](CC(C)C)C(=O)N4[C@H]3c3ccc(O)cc3)cc2)[C@]12C(=O)Nc1ccccc12	none (no result: C2C12 statin, Xi reactivation)
Cc1noc(C)c1NC(=O)N(C)C[C@@H]1Oc2ncc(C#CC(C)C)cc2C(=O)N([C@H](C)CO)C[C@H]1C	none
CN1C(=O)c2cc(NC(=O)c3ccc(Cl)cc3)ccc2OC[C@H]2O[C@H](CC(=O)O)CC[C@@H]21	none (no result: DENV2 CPE, Cneo AK release)
C[C@@H]1CN([C@@H](C)CO)C(=O)c2cc(NC(=O)CCCN(C)C)ccc2O[C@@H](C)CCCCO[C@@H]1CN(C)S(=O)(=O)c1ccc(F)cc1	DENV2 CPE 44 (no result: C2C12 statin)
CC(C)NC(=O)N(C)C[C@@H]1Oc2ccc(NC(=O)Cc3ccccc3)cc2C(=O)N([C@@H](C)CO)C[C@H]1C	none
C[C@@H]1CCCCO[C@@H](CN(C)C(=O)Nc2ccccc2)[C@@H](C)CN([C@@H](C)CO)C(=O)c2cc(NS(=O)(=O)c3ccccc3)ccc2O1	none (no result: C2C12 statin, Cneo AK release)
O=C(CCCc1nc(-c2ccccc2)no1)Nc1cccnc1	C2C12 statin 86.4 (no result: Xi reactivation, DENV2 CPE)
CC=Cc1ccc2n(c1=O)C[C@H]1[C@H](CO)[C@@H](C(=O)N3CCCCC3)N(C(=O)CC)[C@@H]21 (mixture of isomers)	none
